According to PMC8408915 (Biochemistry, 2021):

Molecular target: T1, KDAC8 (Homo sapiens, UniProt Q9BY41)
T1 sequence (Q9BY41 1-377): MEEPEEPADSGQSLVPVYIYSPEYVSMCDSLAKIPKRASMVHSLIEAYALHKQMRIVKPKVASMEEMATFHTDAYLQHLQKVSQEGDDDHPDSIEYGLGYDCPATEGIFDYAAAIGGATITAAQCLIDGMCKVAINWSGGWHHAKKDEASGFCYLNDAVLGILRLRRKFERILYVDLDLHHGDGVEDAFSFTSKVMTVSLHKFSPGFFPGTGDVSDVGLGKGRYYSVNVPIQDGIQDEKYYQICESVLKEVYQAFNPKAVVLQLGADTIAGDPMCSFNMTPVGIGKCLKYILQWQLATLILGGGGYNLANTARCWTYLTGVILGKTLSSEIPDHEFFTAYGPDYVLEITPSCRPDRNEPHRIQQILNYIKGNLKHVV
Experiment: KDAC8 endpoint in vitro deacetylation activity assay
Assay type: biochemical
Conditions: low ionic strength buffer; 200 nM KDAC8, 100 μM peptide, 25 °C, 15-60 min; average of n≥3; limit of reliable detection 0.0004 s^−1
Summary of the method: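 KDAC8 carried a C-terminal His6 tag. It was expressed in ExpiSf9 cells after bacmid transfection (28 °C, 5 days, then 2 days of suspension amplification) and purified on cobalt (TALON) affinity resin. Peptides were N-terminally acetylated and C-terminally amidated. Buffer was 30 mM potassium phosphate pH 7.6 with 5% glycerol and no KCl. Product was detected with fluorescamine, and endpoint activity was averaged.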

| Substance | Specific activity of KDAC8 with biologically relevant putative KDAC substrates |
| --- | --- |
| AARK^acSAP | 0.0026 ± 0.0002 s^−1 |
| APRK^acQLA | 0.00163 ± 0.00014 s^−1 |
| EIGK^acTLA | - (- indicates no activity above the limit of reliable detection (0.0004 s^−1).) |
| EVGK^acLLN | - (- indicates no activity above the limit of reliable detection (0.0004 s^−1).) |
| GALK^acAPS | - (- indicates no activity above the limit of reliable detection (0.0004 s^−1).) |
| GTAK^acSVT | - (- indicates no activity above the limit of reliable detection (0.0004 s^−1).) |
| GVGK^acYIN | 0.0007 ± 0.0004 s^−1 |
| ITGK^acPSG | - (- indicates no activity above the limit of reliable detection (0.0004 s^−1).) |
| LGGK^acQRA | - (- indicates no activity above the limit of reliable detection (0.0004 s^−1).) |
| LSGK^acGNP | - (- indicates no activity above the limit of reliable detection (0.0004 s^−1).) |
| PEAK^acSLL | - (- indicates no activity above the limit of reliable detection (0.0004 s^−1).) |
| QTAK^acDAG | - (- indicates no activity above the limit of reliable detection (0.0004 s^−1).) |
| SHLK^acAHL | - (- indicates no activity above the limit of reliable detection (0.0004 s^−1).) |
| SVRK^acGIM | 0.0036 ± 0.0008 s^−1 |
| TGGK^acAPR | - (- indicates no activity above the limit of reliable detection (0.0004 s^−1).) |
